Active and inactive are the calls of the source. No cut-off for these calls is given here. Non-standard residues stand in square brackets, D forms with d. Residues, ends and D or L forms follow the SMILES beside them. Bip = N[C@@H](Cc1ccc(-c2ccccc2)cc1)C(=O)O; dPhe(4-I) = N[C@H](Cc1ccc(I)cc1)C(=O)O; 2Nal = N[C@@H](Cc1ccc2ccccc2c1)C(=O)O; d2Nal = N[C@H](Cc1ccc2ccccc2c1)C(=O)O; Bta = N[C@@H](Cc1csc2ccccc12)C(=O)O
Assays:
Melanocortin receptor 4 = Melanocortin receptor 4 (Mus musculus, UniProt P56450); test: Agonist activity at mouse MC4R expressed in HEK293 cells assessed as induction of cAMP accumulation up to 100 uM after 2 hrs by alpha screen assay relative to NDP-MSH; type: cell-based; details: read-out: Activity
[1] = molecular target: Melanocortin receptor 3 (Mus musculus) (UniProt P33033); test: Agonist activity at mouse MC3R expressed in HEK293 cells assessed as induction of cAMP accumulation up to 100 uM after 2 hrs by alpha screen assay relative to NDP-MSH; type: functional, cell-based
Procedure, shortened: (§1)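 HEK293 stably expressing mouse MC1R/MC3R/MC4R/MC5R (pCDNA3). Cells in stimulation buffer (HBSS, 0.5 mM IBMX, 5 mM HEPES, 0.1% BSA, pH 7.4) at 1000 cells/μL with anti-cAMP acceptor beads. Ligand given 10−4 to 10−10 M (or 10−6 to 10−12 M) for 2 h at RT in the dark, then donor beads/biotin-cAMP lysis mix for 2 h. AlphaScreen cAMP read-out, normalized to 10−6 M NDP-MSH as 100%.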

[2] = molecular target: Melanocortin receptor 4 (Mus musculus) (UniProt P56450); test: Antagonist activity at mouse MC4R expressed in HEK293 cells assessed as inhibition of NDP-MSH induced-cAMP accumulation up to 10 uM after 2 hrs by alpha screen assay; type: functional, cell-based
Procedure, shortened: (§2)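 mouse MC3R or MC4R in stably transfected HEK293 cells, AlphaScreen cAMP assay (IBMX stimulation buffer, 2 h RT incubation, then 2 h with donor-bead lysis mix). […] Run in triplicate.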

[3] = molecular target: Melanocortin receptor 3 (Mus musculus) (UniProt P33033); test: Antagonist activity at mouse MC3R expressed in HEK293 cells assessed as inhibition of NDP-MSH induced-cAMP accumulation up to 10 uM after 2 hrs by alpha screen assay; type: functional, cell-based; procedure, shortened: as §2
[4] = molecular target: Melanocyte-stimulating hormone receptor (Mus musculus) (UniProt Q01727); test: Agonist activity at mouse MC1R expressed in HEK293 cells assessed as induction of cAMP accumulation up to 100 uM after 2 hrs by alpha screen assay relative to NDP-MSH; type: functional, cell-based; procedure, shortened: as §1
[5] = molecular target: Melanocortin receptor 5 (Mus musculus) (UniProt P41149); test: Agonist activity at mouse MC5R expressed in HEK293 cells assessed as induction of cAMP accumulation up to 100 uM after 2 hrs by alpha screen assay relative to NDP-MSH; type: functional, cell-based; procedure, shortened: as §1
Melanocortin receptor 5 (Mus musculus), sequence (P41149 whole entry): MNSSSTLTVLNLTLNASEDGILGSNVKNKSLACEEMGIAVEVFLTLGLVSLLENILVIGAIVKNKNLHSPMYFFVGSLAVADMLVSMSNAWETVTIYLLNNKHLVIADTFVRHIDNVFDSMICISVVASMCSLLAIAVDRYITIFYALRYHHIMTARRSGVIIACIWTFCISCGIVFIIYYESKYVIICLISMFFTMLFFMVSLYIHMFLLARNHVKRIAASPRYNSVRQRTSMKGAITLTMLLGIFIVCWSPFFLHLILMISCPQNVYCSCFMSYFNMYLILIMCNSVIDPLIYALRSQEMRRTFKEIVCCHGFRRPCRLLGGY

Melanocortin receptor 4 (Mus musculus), sequence (P56450 whole entry): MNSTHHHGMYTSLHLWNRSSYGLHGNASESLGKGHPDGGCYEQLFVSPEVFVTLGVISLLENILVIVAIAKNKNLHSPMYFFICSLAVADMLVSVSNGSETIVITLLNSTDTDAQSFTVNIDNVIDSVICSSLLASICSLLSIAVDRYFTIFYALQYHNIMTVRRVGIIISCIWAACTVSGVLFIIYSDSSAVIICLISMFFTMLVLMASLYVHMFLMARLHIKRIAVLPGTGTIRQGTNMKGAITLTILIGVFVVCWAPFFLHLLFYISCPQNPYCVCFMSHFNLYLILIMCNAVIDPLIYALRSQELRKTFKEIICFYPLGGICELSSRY
Melanocortin receptor 4, sequence (P56450 whole entry): as above
Melanocortin receptor 3 (Mus musculus), sequence (P33033 whole entry): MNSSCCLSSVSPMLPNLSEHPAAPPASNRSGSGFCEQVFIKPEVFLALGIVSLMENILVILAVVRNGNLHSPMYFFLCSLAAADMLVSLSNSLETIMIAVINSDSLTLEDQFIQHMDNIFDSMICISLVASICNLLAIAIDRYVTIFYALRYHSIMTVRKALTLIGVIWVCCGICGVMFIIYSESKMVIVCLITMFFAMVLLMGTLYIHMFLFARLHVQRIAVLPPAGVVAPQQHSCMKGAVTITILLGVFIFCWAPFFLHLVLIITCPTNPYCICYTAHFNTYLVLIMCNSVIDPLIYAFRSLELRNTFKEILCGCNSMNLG
Melanocyte-stimulating hormone receptor (Mus musculus), sequence (Q01727 whole entry, looked up): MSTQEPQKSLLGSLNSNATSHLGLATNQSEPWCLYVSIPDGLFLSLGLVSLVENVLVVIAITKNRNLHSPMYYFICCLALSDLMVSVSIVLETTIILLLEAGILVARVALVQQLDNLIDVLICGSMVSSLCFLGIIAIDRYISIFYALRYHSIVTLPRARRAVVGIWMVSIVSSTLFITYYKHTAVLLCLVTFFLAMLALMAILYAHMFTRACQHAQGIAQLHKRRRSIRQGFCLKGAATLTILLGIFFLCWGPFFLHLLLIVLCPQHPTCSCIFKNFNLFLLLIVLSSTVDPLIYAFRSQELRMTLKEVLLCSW

Row | Compound | Emax (Melanocortin receptor 4) [%] | Activity [1] [%] | inhibition [2] | inhibition [3] | Activity [4] [%] | Activity [5] [%]
1 | CC(=O)N1Cc2ccccc2C[C@H]1C(=O)N[C@@H](CCCNC(=N)N)C(=O)N[C@H](Cc1ccc(I)cc1)C(=O)N[C@@H](Cc1csc2ccccc12)C(N)=O (HELM PEPTIDE1{[ac].[Tic].R.[O=C([C@@H](Cc1ccc(I)cc1)N[*:1])[*:2]].[O=C([C@H](Cc1csc2ccccc12)N[*:1])[*:2]].[am]}$$$$V2.0) | < 20 | – | – | – | – | –
2 | CC(=O)N[C@@H](Cc1ccc2ccccc2c1)C(=O)N[C@@H](CCCNC(=N)N)C(=O)N[C@H](Cc1ccc(I)cc1)C(=O)N[C@@H](Cc1csc2ccccc12)C(N)=O (Ac-[2Nal]R[dPhe(4-I)][Bta]-NH2) | < 20 | – | – | – | – | –
3 | CC(=O)N[C@@H](Cc1ccc(-c2ccccc2)cc1)C(=O)N[C@@H](CCCNC(=N)N)C(=O)N[C@H](Cc1ccc(I)cc1)C(=O)N[C@@H](Cc1ccc2ccccc2c1)C(N)=O (Ac-[Bip]R[dPhe(4-I)][2Nal]-NH2) | < 20 | < 20 | inactive | inactive | – | –
4 | CC(=O)N[C@@H](Cc1csc2ccccc12)C(=O)N[C@@H](CCCNC(=N)N)C(=O)N[C@H](Cc1ccc(I)cc1)C(=O)N[C@@H](Cc1csc2ccccc12)C(N)=O (Ac-[Bta]R[dPhe(4-I)][Bta]-NH2) | < 20 | – | – | – | – | –
5 | CC(=O)N[C@@H](Cc1ccc(-c2ccccc2)cc1)C(=O)N[C@@H](CCCNC(=N)N)C(=O)N[C@H](Cc1ccc(I)cc1)C(=O)N[C@H](Cc1ccc2ccccc2c1)C(N)=O (Ac-[Bip]R[dPhe(4-I)][d2Nal]-NH2) | < 20 | – | inactive | inactive | – | –
6 | CC(=O)N[C@@H](Cc1ccc2ccccc2c1)C(=O)N[C@@H](CCCNC(=N)N)C(=O)N[C@H](Cc1ccc(I)cc1)C(=O)N[C@H](Cc1ccc2ccccc2c1)C(N)=O (Ac-[2Nal]R[dPhe(4-I)][d2Nal]-NH2) | < 20 | – | inactive | inactive | – | –
7 | CC(=O)N[C@H](Cc1ccc2ccccc2c1)C(=O)N[C@@H](CCCNC(=N)N)C(=O)N[C@H](Cc1ccc(I)cc1)C(=O)N[C@@H](Cc1ccc(-c2ccccc2)cc1)C(N)=O (Ac-[d2Nal]R[dPhe(4-I)][Bip]-NH2) | – | – | – | – | < 20 | –
8 | CC(=O)N1Cc2ccccc2C[C@H]1C(=O)N[C@@H](CCCNC(=N)N)C(=O)N[C@H](Cc1ccc(I)cc1)C(=O)N[C@@H](Cc1ccc2ccccc2c1)C(N)=O (HELM PEPTIDE1{[ac].[Tic].R.[O=C([C@@H](Cc1ccc(I)cc1)N[*:1])[*:2]].[O=C([C@H](Cc1ccc2ccccc2c1)N[*:1])[*:2]].[am]}$$$$V2.0) | < 20 | < 20 | – | inactive | – | –
9 | CC(=O)NC(Cc1ccccc1)C(=O)N[C@@H](CCCNC(=N)N)C(=O)N[C@H](Cc1ccc(I)cc1)C(=O)N[C@@H](Cc1ccc2ccccc2c1)C(N)=O (stereo in doubt) | < 20 | – | – | inactive | – | –
10 | CC(=O)NC(Cc1ccccc1)C(=O)N[C@@H](CCCNC(=N)N)C(=O)N[C@H](Cc1ccc(I)cc1)C(=O)N[C@H](Cc1ccc2ccccc2c1)C(N)=O (stereo in doubt) | < 20 | – | – | inactive | – | –
11 | CC(=O)NC(Cc1ccccc1)C(=O)N[C@@H](CCCNC(=N)N)C(=O)N[C@H](Cc1ccc(I)cc1)C(=O)N[C@@H](Cc1ccc(-c2ccccc2)cc1)C(N)=O (stereo in doubt) | < 20 | – | inactive | inactive | – | –
12 | CC(=O)N[C@@H](Cc1ccc2ccccc2c1)C(=O)N[C@@H](CCCNC(=N)N)C(=O)N[C@H](Cc1ccc(I)cc1)C(=O)NC(Cc1ccccc1)C(N)=O (stereo in doubt) | < 20 | – | inactive | inactive | – | –
13 | CC(=O)NC(Cc1ccccc1)C(=O)N[C@@H](CCCNC(=N)N)C(=O)N[C@H](Cc1ccc(I)cc1)C(=O)NC(Cc1ccccc1)C(N)=O (stereo in doubt) | < 20 | – | inactive | inactive | – | –
14 | CC(=O)N[C@@H](Cc1ccc(-c2ccccc2)cc1)C(=O)N[C@@H](CCCNC(=N)N)C(=O)N[C@H](Cc1ccc(I)cc1)C(=O)N1Cc2ccccc2C[C@H]1C(N)=O (HELM PEPTIDE1{[ac].[O=C([C@H](Cc1ccc(-c2ccccc2)cc1)N[*:1])[*:2]].R.[O=C([C@@H](Cc1ccc(I)cc1)N[*:1])[*:2]].[Tic].[am]}$$$$V2.0) | < 20 | – | – | – | – | –
15 | CC(=O)N1Cc2ccccc2C[C@H]1C(=O)N[C@@H](CCCNC(=N)N)C(=O)N[C@H](Cc1ccc(I)cc1)C(=O)NC(Cc1ccccc1)C(N)=O (stereo in doubt) | < 20 | < 20 | inactive | inactive | – | –
16 | CC(=O)N[C@@H](CCCNC(=N)N)C(=O)N[C@@H](CCCNC(=N)N)C(=O)N[C@H](Cc1ccc(I)cc1)C(=O)NC(Cc1ccccc1)C(N)=O (stereo in doubt) | < 20 | – | – | – | – | –
17 | CC(=O)NC(Cc1ccccc1)C(=O)N[C@@H](CCCNC(=N)N)C(=O)N[C@H](Cc1ccc(I)cc1)C(=O)N[C@@H](Cc1csc2ccccc12)C(N)=O (stereo in doubt) | < 20 | – | – | – | – | –
18 | CC(=O)N[C@@H](Cc1ccc(-c2ccccc2)cc1)C(=O)N[C@@H](CCCNC(=N)N)C(=O)N[C@H](Cc1ccc(I)cc1)C(=O)N[C@@H](Cc1csc2ccccc12)C(N)=O (Ac-[Bip]R[dPhe(4-I)][Bta]-NH2) | < 20 | – | inactive | – | – | –
19 | CC(=O)N[C@@H](Cc1cnc[nH]1)C(=O)N[C@@H](CCCNC(=N)N)C(=O)N[C@H](Cc1ccc(I)cc1)C(=O)NC(Cc1ccccc1)C(N)=O (stereo in doubt) | < 20 | – | – | – | – | –
20 | CC(=O)N[C@@H](Cc1csc2ccccc12)C(=O)N[C@@H](CCCNC(=N)N)C(=O)N[C@H](Cc1ccc(I)cc1)C(=O)N[C@@H](Cc1ccc2ccccc2c1)C(N)=O | < 20 | < 20 | inactive | inactive | – | –
21 | CC(=O)N[C@@H](Cc1csc2ccccc12)C(=O)N[C@@H](CCCNC(=N)N)C(=O)N[C@H](Cc1ccc(I)cc1)C(=O)N[C@@H](Cc1ccc(-c2ccccc2)cc1)C(N)=O (Ac-[Bta]R[dPhe(4-I)][Bip]-NH2) | – | – | inactive | inactive | < 20 | –
22 | CC(=O)N[C@@H](Cc1ccc(-c2ccccc2)cc1)C(=O)N[C@@H](CCCNC(=N)N)C(=O)N[C@H](Cc1ccc(I)cc1)C(=O)NC(Cc1ccccc1)C(N)=O (stereo in doubt) | < 20 | – | – | inactive | – | –
23 | CC(=O)N[C@@H](Cc1csc2ccccc12)C(=O)N[C@@H](CCCNC(=N)N)C(=O)N[C@H](Cc1ccc(I)cc1)C(=O)NC(Cc1ccccc1)C(N)=O (stereo in doubt) | < 20 | – | inactive | inactive | – | –
24 | CC(=O)N[C@H](Cc1ccc2ccccc2c1)C(=O)N[C@@H](CCCNC(=N)N)C(=O)N[C@H](Cc1ccc(I)cc1)C(=O)NC(Cc1ccccc1)C(N)=O (stereo in doubt) | < 20 | < 20 | – | – | – | < 20
25 | CC(=O)N[C@@H](CCCNC(=N)N)C(=O)N[C@@H](CCCNC(=N)N)C(=O)N[C@H](Cc1ccc(I)cc1)C(=O)N[C@@H](Cc1ccc2ccccc2c1)C(N)=O | < 20 | – | – | – | – | –
26 | CC(=O)N[C@@H](Cc1cnc[nH]1)C(=O)N[C@@H](CCCNC(=N)N)C(=O)N[C@H](Cc1ccc(I)cc1)C(=O)N[C@@H](Cc1ccc(-c2ccccc2)cc1)C(N)=O | – | – | inactive | inactive | < 20 | –
27 | CC(=O)NC(Cc1ccccc1)C(=O)N[C@@H](CCCNC(=N)N)C(=O)N[C@H](Cc1ccc(I)cc1)C(=O)N1Cc2ccccc2C[C@H]1C(N)=O (stereo in doubt) | < 20 | – | – | – | – | –
28 | CC(=O)N[C@H](Cc1ccc2ccccc2c1)C(=O)N[C@@H](CCCNC(=N)N)C(=O)N[C@H](Cc1ccc(I)cc1)C(=O)N[C@@H](Cc1csc2ccccc12)C(N)=O (Ac-[d2Nal]R[dPhe(4-I)][Bta]-NH2) | – | – | – | – | – | < 20
29 | CC(=O)N1Cc2ccccc2C[C@H]1C(=O)N[C@@H](CCCNC(=N)N)C(=O)N[C@H](Cc1ccc(I)cc1)C(=O)N[C@@H](Cc1ccc(-c2ccccc2)cc1)C(N)=O (HELM PEPTIDE1{[ac].[Tic].R.[O=C([C@@H](Cc1ccc(I)cc1)N[*:1])[*:2]].[O=C([C@H](Cc1ccc(-c2ccccc2)cc1)N[*:1])[*:2]].[am]}$$$$V2.0) | < 20 | < 20 | inactive | inactive | – | –
30 | CC(=O)N1Cc2ccccc2C[C@H]1C(=O)N[C@@H](CCCNC(=N)N)C(=O)N[C@H](Cc1ccc(I)cc1)C(=O)N[C@H](Cc1ccc2ccccc2c1)C(N)=O (HELM PEPTIDE1{[ac].[Tic].R.[O=C([C@@H](Cc1ccc(I)cc1)N[*:1])[*:2]].[O=C([C@@H](Cc1ccc2ccccc2c1)N[*:1])[*:2]].[am]}$$$$V2.0) | – | – | inactive | inactive | – | –

Source: ChEMBL document CHEMBL4049453, “Discovery of Mixed Pharmacology Melanocortin-3 Agonists and Melanocortin-4 Receptor Tetrapeptide Antagonist Compounds (TACOs) Based on the Sequence Ac-Xaa1-Arg-(pI)DPhe-Xaa4-NH2” (J Med Chem, 2017)
